A short description of assay [1]: In vitro inhibition of 38-beta7 (alpha4-beta7) cell adhesion to mucosal addressin cell adhesion molecule-1. It is filed as functional. A digest of the protocol:
(§1)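 38C13β7 lymphoma cells (α4β7+) labelled with H33342 dye (6 µg/mL), 8 × 10^5 cells/mL in adhesion buffer (Click's RPMI, 1% BSA, 1.0 mM Ca2+/Mg2+). Cells are preincubated with compound 10 min at 37 °C, then adhere 30 min at 37 °C to plates carrying anti-human-IgG-captured MAdCAM-1-IgG from 293T supernatant. Nonadherent cells are removed by inverse centrifugation (50 g, 10 min); readout is fluorimetry; IC50 from curves.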

Assay [2] addresses Integrin alpha-4/beta-1 (Homo sapiens) (UniProt P05556+P13612). In words: In vitro inhibition of Jurkat cell (alpha4-beta1) cell adhesion to vascular cell adhesion molecule-1. The class given is functional, cell-based. A digest of the protocol:
(§2)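 Jurkat cells (α4β1+, α4β7−) are Hoechst H33342-labelled (6 µg/mL), then preincubated with compound 10 min at 37 °C at 8 × 10^5 cells/mL. Adhesion runs 30 min at 37 °C to VCAM-IgG (293T transfectant supernatant) captured on donkey anti-human IgG, in RPMI/1% BSA/1 mM Ca2+, Mg2+. Unbound cells are spun off inverted (50 g, 10 min); adhesion is read by fluorescence; IC50 from curves.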

The target of a further assay is Integrin beta-1 (Homo sapiens, UniProt P05556). In words: Inhibition of alpha4-beta1 interaction to vascular cell adhesion molecule-1 (VCAM-1) was determined. The class given is functional. A digest of the protocol: as §2
The next assay deals with T1, Integrin beta-7 (Homo sapiens, UniProt P13612+P26010).
T1 sequence (P26010 whole entry): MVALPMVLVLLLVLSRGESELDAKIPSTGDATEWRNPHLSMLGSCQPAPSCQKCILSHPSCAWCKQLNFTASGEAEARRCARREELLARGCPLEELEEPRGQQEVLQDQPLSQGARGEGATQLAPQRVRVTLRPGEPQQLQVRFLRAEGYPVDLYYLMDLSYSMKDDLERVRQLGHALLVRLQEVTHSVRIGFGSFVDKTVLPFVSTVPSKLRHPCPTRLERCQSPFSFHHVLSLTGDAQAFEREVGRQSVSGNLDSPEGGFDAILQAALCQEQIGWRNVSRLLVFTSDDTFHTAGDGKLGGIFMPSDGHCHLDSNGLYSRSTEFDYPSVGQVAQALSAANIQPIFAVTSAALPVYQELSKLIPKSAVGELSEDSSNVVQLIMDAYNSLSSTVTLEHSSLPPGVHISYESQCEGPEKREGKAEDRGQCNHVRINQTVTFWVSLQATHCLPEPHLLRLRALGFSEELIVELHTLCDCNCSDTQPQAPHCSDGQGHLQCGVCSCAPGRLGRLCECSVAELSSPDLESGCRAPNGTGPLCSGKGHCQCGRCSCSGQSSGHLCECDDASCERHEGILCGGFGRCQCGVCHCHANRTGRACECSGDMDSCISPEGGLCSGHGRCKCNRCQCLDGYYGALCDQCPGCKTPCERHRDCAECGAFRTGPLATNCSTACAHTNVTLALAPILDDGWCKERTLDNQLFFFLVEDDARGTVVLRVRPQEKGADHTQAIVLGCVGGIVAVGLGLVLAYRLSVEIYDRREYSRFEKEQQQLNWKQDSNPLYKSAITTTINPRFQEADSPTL
In words: Inhibition of alpha4-beta7 interaction to mucosal addressin cell adhesion molecule-1 (MAdCAM-1) was determined. It is filed as functional. A digest of the protocol: as §1

Integrin beta-1, sequence (P05556 whole entry): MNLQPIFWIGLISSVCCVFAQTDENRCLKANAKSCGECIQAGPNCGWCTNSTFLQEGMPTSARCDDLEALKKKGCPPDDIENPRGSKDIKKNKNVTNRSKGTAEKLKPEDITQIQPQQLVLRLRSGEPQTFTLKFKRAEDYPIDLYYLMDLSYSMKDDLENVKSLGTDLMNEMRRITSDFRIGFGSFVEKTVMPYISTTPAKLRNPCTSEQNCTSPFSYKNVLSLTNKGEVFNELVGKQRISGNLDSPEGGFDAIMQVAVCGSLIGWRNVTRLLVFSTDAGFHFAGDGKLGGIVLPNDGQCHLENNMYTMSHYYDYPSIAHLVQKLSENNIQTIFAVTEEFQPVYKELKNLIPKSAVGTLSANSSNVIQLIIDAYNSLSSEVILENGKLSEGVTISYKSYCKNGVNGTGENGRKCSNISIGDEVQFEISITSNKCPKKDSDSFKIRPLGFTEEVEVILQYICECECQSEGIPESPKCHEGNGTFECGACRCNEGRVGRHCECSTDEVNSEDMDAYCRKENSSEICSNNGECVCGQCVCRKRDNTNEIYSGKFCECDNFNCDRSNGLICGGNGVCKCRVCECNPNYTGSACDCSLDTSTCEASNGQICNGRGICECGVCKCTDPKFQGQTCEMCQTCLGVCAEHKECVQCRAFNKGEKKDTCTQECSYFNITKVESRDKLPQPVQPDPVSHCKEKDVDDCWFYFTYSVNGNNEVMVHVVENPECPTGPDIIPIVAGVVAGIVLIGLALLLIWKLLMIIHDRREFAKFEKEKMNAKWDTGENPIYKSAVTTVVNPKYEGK

`COC12CCCC[C@]1(OC)O[C@H]1C(O2)C(COC(C)C)O[C@@H](OCC(=O)O)[C@@H]1OCc1ccccc1` (stereo in doubt; form 1) [listing 1 of 2 here] gave an Adhesion in assay [1] of 100%. On to `COC1C(COC(C)C)O[C@@H](OCC(=O)O)C(OCCO)[C@H]1OC` (stereo not given in full), for which the Adhesion in assay [2] and in assay [1] was 100% each time. For the compound `COC1C(COC(C)C)O[C@@H](OCC(=O)O)[C@H](OCCO)[C@H]1OC` (stereo not given in full), the values for the Adhesion in assay [2] and in assay [1] were 98% and 100%, respectively. On to `CC[C@H](C)[C@@H]1NC(=O)[C@@H](CCC(N)=O)NC(=O)[C@H](N)CSSC[C@H](C(=O)O)NC(=O)[C@H]2CCCN2C(=O)[C@H](CO)NC(=O)[C@@H](CC(=O)O)NC1=O`, for which the Adhesion in assay [2] is 52%. `COC1C(CC(C)C)O[C@@H](OCC(=O)O)[C@H](OCc2ccccc2)[C@H]1OC` (stereo not given in full): the Adhesion in assay [2] and in assay [1] was 100% each time. On to `COC1C(CCC(C)C)O[C@@H](OCC(=O)O)[C@H](OCc2ccccc2)[C@H]1OC` (stereo not given in full), for which the values for the Adhesion in assay [2] and in assay [1] were 97% and 100%, respectively. The term IC50 denotes the point on the concentration scale where inhibition reaches its midpoint. Higher therefore signals a need for much substance. In turn, `CC[C@H](C)[C@@H]1NC(=O)[C@H](CCC(N)=O)NC(=O)[C@@H](N)CSSC[C@@H](C(=O)O)NC(=O)[C@@H]2CCCN2C(=O)[C@H](CO)NC(=O)[C@H](CC(=O)O)NC1=O` had an IC50 against Integrin beta-1 of 1440 µM. In the case of `COC12CCCC[C@]1(OC)O[C@H]1C(O2)C(COC(C)C)O[C@@H](OCC(=O)O)[C@@H]1OCc1ccccc1` (stereo in doubt; form 2) [listing 1 of 2 here], the Adhesion in assay [1] is 76%. Consider `COC1C(COCC(C)C)O[C@@H](OCC(=O)O)C(OCc2ccccc2)[C@H]1OC` (stereo not given in full), for which the Adhesion in assay [2] amounted to 86%; in assay [1], 100%. Turning to `COC1C(COC(C)C)O[C@@H](OCC(=O)O)[C@H](OCc2ccccc2)[C@H]1OC` (stereo not given in full), the figures for the Adhesion in assay [2] and in assay [1] were 92% and 100%, respectively.

In assay [2], `COC12CCCC[C@]1(OC)O[C@H]1C(O2)C(COC(C)C)O[C@@H](OCC(=O)O)[C@@H]1OCc1ccccc1` (stereo in doubt; form 1) [listing 2 of 2 here] returned an Adhesion of 100%.

On to `COC1C(COC(C)C)O[C@@H](OCC(=O)O)C(OCc2ccccc2)[C@H]1OC` (stereo not given in full), for which the Adhesion amounted to 86% in assay [2] and 100% in assay [1]. Regarding `CO[C@@]12O[C@H]3[C@H](O[C@@]1(OC)c1ccccc1-c1ccccc12)[C@@H](COCC(C)C)OC(OCC(=O)O)[C@H]3OCCO` (stereo not given in full), the Adhesion in assay [2] came to 81%; in assay [1] it was 76%. At Integrin beta-7, `CO[C@]12CCCC[C@@]1(OC)OC1[C@H](COCC(C)C)O[C@@H](OCC(=O)O)[C@H](OCc3ccccc3)[C@H]1O2` (stereo in doubt; form 2) [listing 1 of 2 here] displayed an IC50 of 420 µM. Moreover, the Adhesion in assay [1] was 15%. For `CO[C@]12CCCC[C@@]1(OC)OC1[C@H](COCC(C)C)O[C@@H](OCC(=O)O)[C@H](OCc3ccccc3)[C@H]1O2` (stereo in doubt; form 2) [listing 2 of 2 here], the Adhesion in assay [2] turned out to be 77%. Consider `COC1C(COCC(C)C)O[C@@H](OCC(=O)O)[C@H](OCc2ccccc2)[C@H]1OC` (stereo not given in full), for which the Adhesion in assay [2] and in assay [1] was 100% each time. In turn, `COC12CCCC[C@]1(OC)O[C@H]1C(O2)C(COC(C)C)O[C@@H](OCC(=O)O)[C@@H]1OCc1ccccc1` (stereo in doubt; form 2) [listing 2 of 2 here] registered an Adhesion in assay [2] of 100%. `CC(C)C[C@H](NC(=O)c1cc2ccccc2cn1)C(=O)N[C@@H](CC(=O)O)C(=O)N[C@H](C(N)=O)[C@@H](C)O` registered an IC50 at Integrin beta-7 of 280 µM. The Adhesion in assay [2] and in assay [1] was 10% throughout. For `COC1C(COCC(C)C)O[C@@H](OCC(=O)O)[C@H](OCCO)[C@H]1OC` (stereo not given in full), the Adhesion in assay [2] and in assay [1] was 100% each time. As for `COC1C(CCC(C)C)O[C@@H](OCC(=O)O)C(OCc2ccccc2)[C@H]1OC` (stereo not given in full), the Adhesion in assay [2] and in assay [1] was 100% in each case.

Compound `CO[C@]12CCCC[C@@]1(OC)OC1[C@H](COCC(C)C)O[C@@H](OCC(=O)O)[C@H](OCc3ccccc3)[C@H]1O2` (stereo in doubt; form 1) [listing 1 of 2 here] showed an Adhesion in assay [2] of 89%. In turn, `CO[C@]12CCCC[C@@]1(OC)OC1[C@H](COCC(C)C)O[C@@H](OCC(=O)O)[C@H](OCc3ccccc3)[C@H]1O2` (stereo in doubt; form 1) [listing 2 of 2 here] displayed an Adhesion in assay [1] of 90%. `COC1C(CC(C)C)O[C@@H](OCC(=O)O)C(OCc2ccccc2)[C@H]1OC` (stereo not given in full): the Adhesion in assay [2] and in assay [1] was 100% each time. Consider `CO[C@@]12O[C@@H]3[C@H](OCCO)[C@H](OCC(=O)O)O[C@H](COCC(C)C)[C@H]3O[C@@]1(OC)c1ccccc1-c1ccccc12`, for which the Adhesion in assay [2] was 82%; in assay [1], 80%.

Source of the values: ChEMBL document CHEMBL1146598, “Synthesis and structure-activity relationship of mannose-based peptidomimetics selectively blocking integrin alpha4beta7 binding to mucosal addressin cell adhesion molecule-1” (J Med Chem, 2003).
